# Shown are actives, neighbours in structure and some others; about 3.9% of the full set was active somewhere.
# HTR2A ag: mouse HTR2A agonism via beta-arrestin recruitment; P35363; CHO-K1 mHTR2A beta-arrestin complementation, luminescence; percent of 30 µM serotonin response; activation, % at 7.6 µM; hit rate 0.66% among 360,000; AID 624169;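 active = activation above a run cutoff, the mean activation of all tested compounds plus 3 SD, cut at about 14% in these data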;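 note: 0% = plate median of compound wells and 100% = 30 µM serotonin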
# TAAR1 antagonist: antagonists of human TAAR1. Q96RJ0. CHO RD-HGA16 TAAR1, Fluo-8 calcium fluorescence, antagonist. inhibition, % at 3 µM. hit rate 1.5% among 360,000. AID 624466;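 active = inhibition above a per-plate cutoff, the mean inhibition of test compounds on that plate plus 3 SD, cut at about 49% in these data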;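 note: 0% = DMSO plus EC80 beta-PEA response and 100% = DMSO alone without agonist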
#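 Assay system: CHO-derived RD-HGA16 cells stably expressing human TAAR1 plus Gα16. Timing: 140 s kinetic read after compound, 140 s after agonist. Technique: kinetic Fluo-8 calcium fluorescence measurement. Measure: % inhibition of agonist calcium response.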
# TAAR1 ag: agonists of human TAAR1. activation, % at 3 µM. hit rate 0.99% among 360,000. Q96RJ0. CHO RD-HGA16 TAAR1, Fluo-8 calcium fluorescence; vehicle wells 0%, saturating PEA agonist 100%;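 active = activation above the mean activation of all test compounds in the run plus 3 SD, cut at about 38% in these data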
#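 Signal – calcium-sensitive Fluo-8 signal, excitation 470-495, emission 515-575 nm · System – RD-HGA16 (CHO) cells co-expressing Gα16 and hTAAR1 · Incubation – 17-24 h seeding, 75 min 37 °C dye, 30 min RT · Compound dosing – 3 µM single concentration · Repeats – no replicates (n 1)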
# CHRM1 agonist: agonists of human M1 muscarinic receptor; CHO-K1 hM1, Fluo-8 calcium fluorescence, agonist mode; 0% DMSO, 100% acetylcholine EC100; AID 588814; hit rate 0.33% among 360,000; activation, % at 3 µM; P11229;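 active = activation above the run's mean compound activation plus 3 SD, cut at about 16% in these data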;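 note: peak over basal fluorescence ratio within a 140 s kinetic read after compound addition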
# Target sequence (P11229 whole entry, looked up): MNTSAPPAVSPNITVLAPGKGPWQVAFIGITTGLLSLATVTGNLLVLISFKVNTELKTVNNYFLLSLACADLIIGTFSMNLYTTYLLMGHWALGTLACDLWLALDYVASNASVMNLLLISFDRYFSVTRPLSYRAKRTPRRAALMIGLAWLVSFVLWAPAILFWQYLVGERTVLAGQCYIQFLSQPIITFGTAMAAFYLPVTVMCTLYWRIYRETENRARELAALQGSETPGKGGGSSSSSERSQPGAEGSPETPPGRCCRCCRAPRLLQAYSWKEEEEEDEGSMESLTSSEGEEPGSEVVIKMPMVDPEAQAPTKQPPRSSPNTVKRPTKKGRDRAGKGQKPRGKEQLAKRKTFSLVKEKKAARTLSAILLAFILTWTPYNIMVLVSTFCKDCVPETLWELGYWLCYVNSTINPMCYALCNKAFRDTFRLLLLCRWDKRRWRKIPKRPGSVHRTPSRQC
# M1 antag: human CHRM1 antagonism | P11229 | CHO-K1 hM1, Fluo-8 calcium fluorescence, ACh EC80 antagonist | inhibition, % at 3 µM | hit rate 1.3% among 360,000 | AID 588852;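 active = percent inhibition above its own plate's cutoff, namely the mean of that plate's compound wells plus 3 SD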;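 note: peak over basal fluorescence ratio during 140 s after agonist addition; 0% = ACh EC80 plus DMSO and 100% = DMSO alone without agonist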
# CHRM1 PAM: positive allosteric modulators of human M1 muscarinic receptor | hit rate 0.088% among 360,000 | P11229 | activation, % at 3 µM | CHO-K1 hM1, Fluo-8 calcium fluorescence, ACh EC20; 0% = ACh EC20, 100% = maximal ACh; in the data active = activation above about 19%, passing the limit was not always enough
# TAAR1 nonsel count: counter-screen for TAAR1 antagonists: nonselective antagonists | shares compounds with TAAR1 antagonist | counterscreen cell line, calcium fluorescence, antagonist mode | inhibition, % at 3 µM | hit rate 77% among 2,400 | AID 651780; in the data active = inhibition above about 22%;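 note: CHO-Ga16 host cells stimulated with ATP at an EC80 level; 0% = agonist EC80 plus vehicle and 100% = vehicle without agonist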
# TAAR1 antag conf: confirmation of human TAAR1 antagonists. TAAR1-expressing cells, fluorescence antagonist read-out. inhibition, % at 3 µM. AID 651785. hit rate 40% among 2,400. shares compounds with TAAR1 antagonist; in the data active = inhibition above about 49%;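 note: CHO-Ga16 host cells challenged with agonist PEA near its EC80; 0% = agonist at EC80 plus vehicle and 100% = vehicle with no agonist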
# Ga16 nonsel ag: counter-screen for TAAR1 antagonists: nonselective Ga16 agonists. shares compounds with TAAR1 antagonist. Ga16-expressing cells, calcium fluorescence, agonist counterscreen. activation, % at 3 µM. hit rate 18% among 2,400; in the data active = activation above about 12%;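 note: 0% = vehicle wells and 100% = saturating stimulus response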
# TAAR1 ag counter: activates human TAAR1 in antagonist counter-screen | shares compounds with TAAR1 antagonist | hTAAR1 cell line, fluorescence activation, agonist mode | activation, % at 3 µM | hit rate 2% among 2,400 | AID 651955; in the data active = activation above about 37%;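 note: CHO cells stably expressing TAAR1 with calcium dye readout; 0% = DMSO vehicle and 100% = full agonist response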
# * = called active by the depositor; / = no result given.
SMILES,HTR2A ag,TAAR1 antagonist,TAAR1 ag,CHRM1 agonist,M1 antag,CHRM1 PAM,TAAR1 nonsel count,TAAR1 antag conf,Ga16 nonsel ag,TAAR1 ag counter
COc1ccc(CNC(=O)c2cc(C3CC3)nc3c2cnn3C(C)C)cc1,-4,50*,5,-7,-2,2,12,22,3,-1
O=C(OCC(=O)N1CCc2ccccc21)c1c2c(nc3ccccc13)CCCC2,-5,57*,3,-6,18,-13,24*,37,1,3
Cc1ccc(SCC(=O)NC(=O)NCCC(C)C)c(C)c1,3,-10,-3,-5,-2,0,/,/,/,/
COc1ccc(NC(=O)COc2ccccc2C(N)=O)cc1S(=O)(=O)N1CCCCC1,0,10,1,-1,-17,14,/,/,/,/
CCN(C[C@H]1N[C@@](CC)(C(=O)OC)[C@H]2C(=O)N(Cc3ccccc3)C(=O)[C@@H]12)C(=O)c1ccccc1,-3,50*,17,1,7,-12,25*,43,11,12
COC(=O)[C@]12C[C@H](CC(=O)NCc3cccc(C(F)(F)F)c3)C(=O)N(Cc3ccc4c(c3)OCO4)C1=C[C@H](C(C)(C)C)O[C@@H]2C,/,-11,0,/,/,/,/,/,/,/
COc1ccc(NC(=O)c2ccc(-c3ccccc3)cc2)cc1S(=O)(=O)N1CCOCC1,-4,87*,16,-2,4,0,47*,61*,14*,9
O=C(O)c1ccc(N/N=C/C2=C(N3CCOCC3)C(=C\c3ccccc3)/CC2)cc1,5,82*,14,1,-9,7,51*,65*,9,8
O=C(Nc1ccc(-c2cn3ccsc3n2)cc1)c1ccc(F)c(S(=O)(=O)N2CCOCC2)c1,-1,91*,23,1,10,-12,39*,75*,12*,7
CCN(CC(=O)Nc1ccc(NC(C)=O)cc1)C(=O)c1ccccc1Sc1ccccc1C#N,3,51*,11,-1,-1,2,27*,37,5,2
CCN(CC(=O)NCc1cccs1)C(=O)c1cccc(Cl)c1,-1,11,0,1,-3,11,/,/,/,/
CC(=O)Nc1ccc(C(=O)N/C(=C\c2ccccc2)C(=O)Nc2cccc(C(=O)O)c2)cc1,13,-13,10,0,-4,8,/,/,/,/
COC(=O)c1ccc(C(c2c(C)n(C)n(-c3ccccc3)c2=O)c2c(C)n(C)n(-c3ccccc3)c2=O)cc1,3,-19,5,-5,-1,1,/,/,/,/
O=C(NCC1CCCO1)C(c1cccnc1)N(C(=O)Cc1cccs1)c1ccccc1 (configuration not stated),0,54*,24,-4,11,-5,21,47,10,10
COc1ccc(C(=O)NC(=S)NNC(=O)c2cnccn2)cc1,5,3,0,-5,-6,8,/,/,/,/
Cc1ccc(CNC(=O)c2oc3ccc(S(=O)(=O)N4CCOCC4)cc3c2C)cc1,6,47,26,-3,29,-13,/,/,/,/
COc1cc(CN2CCc3ccc(NC(=O)CCc4ccccc4OC)cc3C2)ccc1O,-14,-19,4,-6,-19,6,/,/,/,/
CCOC(=O)N1CCC(N2CCCC(C(=O)c3ccc4cc(OC)ccc4c3)C2)CC1 (configuration not stated),-5,-25,5,-10,7,-16,/,/,/,/
O=C(N/N=C/c1cccc(OC(=O)c2cccc(Br)c2)c1)c1ccncc1,3,58*,13,10,-8,7,26*,48,15*,27

# Bioassay records from PubChem BioAssay.
